# In paper PMC2673089 (Journal of pharmaceutical sciences, 2008):
# Key:
# NET = conditions: read-out: NET Ki; mean ± SEM; cited from earlier work
# [1] = Pharmacokinetics and brain uptake after i.v. dosing; format: in vivo, male Sprague–Dawley rats; conditions: for AUC0–1440 min (plasma): noncompartmental analysis
# rat CYP1A2 = biological target: T1, rat CYP1A2 (Rattus norvegicus, UniProt P04799); test: Metabolism by recombinant rat CYP1A2 Supersomes; format: in vitro ADME
# T1 sequence (P04799 1-513): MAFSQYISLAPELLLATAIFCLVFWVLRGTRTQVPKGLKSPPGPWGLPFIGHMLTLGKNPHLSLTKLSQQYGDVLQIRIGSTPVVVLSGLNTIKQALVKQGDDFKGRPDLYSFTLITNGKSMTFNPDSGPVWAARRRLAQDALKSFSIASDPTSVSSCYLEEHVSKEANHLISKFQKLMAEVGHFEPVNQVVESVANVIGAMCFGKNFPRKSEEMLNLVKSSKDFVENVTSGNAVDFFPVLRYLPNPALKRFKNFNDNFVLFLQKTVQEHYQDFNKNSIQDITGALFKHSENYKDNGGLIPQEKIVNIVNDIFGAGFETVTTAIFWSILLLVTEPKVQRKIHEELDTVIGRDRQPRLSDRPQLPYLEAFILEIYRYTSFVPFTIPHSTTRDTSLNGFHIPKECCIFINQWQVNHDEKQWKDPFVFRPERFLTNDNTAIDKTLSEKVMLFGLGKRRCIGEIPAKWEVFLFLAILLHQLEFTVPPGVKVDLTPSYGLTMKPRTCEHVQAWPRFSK
# Caco-2 monolayers = test: Bidirectional transport and verapamil inhibition across Caco-2 monolayers; format: in vitro ADME
# [2] = test system: extracellular levels of DA in the nucleus accumbens (NAc); test: Intracerebral microdialysis of NAc dopamine; format: in vivo, Sprague–Dawley rats; conditions: for maximal increase of DA: NAc dialysate; for time DA levels remained significantly elevated above basal: post hoc p < 0.05
# Method in brief: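 CMA/12 probe (2 mm) was perfused with aCSF at 1 μL/min. Dialysate was collected over 10-min periods to 360 min. DA by HPLC-ECD, as % of mean of four basal samples. Repeated-measures ANOVA, Dunnett vs time zero.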
# human CYP2C19 = human CYP2C19 (Homo sapiens, UniProt P33261); test: Metabolism by recombinant human CYP2C19 Supersomes; format: in vitro ADME
# Chain of human CYP2C19 (P33261 whole entry): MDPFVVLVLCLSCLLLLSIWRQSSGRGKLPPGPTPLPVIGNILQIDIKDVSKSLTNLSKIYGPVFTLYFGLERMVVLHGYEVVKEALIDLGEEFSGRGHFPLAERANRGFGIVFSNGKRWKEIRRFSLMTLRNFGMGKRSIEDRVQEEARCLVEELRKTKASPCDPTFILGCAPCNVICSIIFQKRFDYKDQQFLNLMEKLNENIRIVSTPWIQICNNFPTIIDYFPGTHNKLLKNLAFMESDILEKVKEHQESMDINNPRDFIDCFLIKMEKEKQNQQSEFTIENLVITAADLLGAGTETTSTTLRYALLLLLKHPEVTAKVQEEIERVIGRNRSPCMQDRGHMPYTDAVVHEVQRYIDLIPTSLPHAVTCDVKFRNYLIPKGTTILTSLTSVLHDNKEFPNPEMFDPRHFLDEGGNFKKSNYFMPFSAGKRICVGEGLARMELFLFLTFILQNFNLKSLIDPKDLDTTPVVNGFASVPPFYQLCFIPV
# human CYP2D6 = human CYP2D6 (Homo sapiens, UniProt P10635); test: Metabolism by recombinant human CYP2D6 Supersomes; format: in vitro ADME
# Chain of human CYP2D6 (P10635 whole entry): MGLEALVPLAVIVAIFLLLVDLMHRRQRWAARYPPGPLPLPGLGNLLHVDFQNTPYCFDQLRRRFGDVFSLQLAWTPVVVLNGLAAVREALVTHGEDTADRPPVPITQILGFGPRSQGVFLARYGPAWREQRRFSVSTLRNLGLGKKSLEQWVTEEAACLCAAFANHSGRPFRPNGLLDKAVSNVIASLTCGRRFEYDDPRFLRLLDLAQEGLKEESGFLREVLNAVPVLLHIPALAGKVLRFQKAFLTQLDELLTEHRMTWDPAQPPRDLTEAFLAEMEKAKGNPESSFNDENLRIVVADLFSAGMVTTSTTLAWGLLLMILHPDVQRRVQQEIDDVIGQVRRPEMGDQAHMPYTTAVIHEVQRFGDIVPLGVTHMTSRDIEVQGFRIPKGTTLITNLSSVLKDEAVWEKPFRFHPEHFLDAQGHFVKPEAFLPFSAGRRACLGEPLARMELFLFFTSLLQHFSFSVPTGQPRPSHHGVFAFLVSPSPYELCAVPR
# rat CYP3A1 = biological target: T2, rat CYP3A1 (Rattus norvegicus, UniProt P04800); test: Metabolism by recombinant rat CYP3A1 Supersomes; format: in vitro ADME
# T2 sequence (P04800 1-504): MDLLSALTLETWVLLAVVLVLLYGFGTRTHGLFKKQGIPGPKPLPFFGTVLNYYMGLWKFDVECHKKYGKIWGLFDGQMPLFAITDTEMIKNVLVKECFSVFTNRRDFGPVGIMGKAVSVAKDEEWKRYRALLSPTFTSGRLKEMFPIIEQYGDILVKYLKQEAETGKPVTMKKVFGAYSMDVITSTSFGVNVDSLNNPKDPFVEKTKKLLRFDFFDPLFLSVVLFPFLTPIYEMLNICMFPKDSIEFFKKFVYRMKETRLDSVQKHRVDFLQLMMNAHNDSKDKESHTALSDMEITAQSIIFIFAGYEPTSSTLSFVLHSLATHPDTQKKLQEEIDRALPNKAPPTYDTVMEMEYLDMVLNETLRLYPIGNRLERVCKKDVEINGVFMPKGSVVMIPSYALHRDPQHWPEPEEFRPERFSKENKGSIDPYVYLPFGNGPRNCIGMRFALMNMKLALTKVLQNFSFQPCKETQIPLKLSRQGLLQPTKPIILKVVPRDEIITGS
# MDCK-MDR1 monolayers = test: Bidirectional transport and verapamil inhibition across MDCK-MDR1 monolayers; format: in vitro ADME
# histamine H1 receptors = conditions: read-out: H1 Ki; mean ± SEM; cited from earlier work
# SERT = conditions: read-out: SERT Ki; mean ± SEM; cited from earlier work
# human CYP2E1 = human CYP2E1 (Homo sapiens, UniProt P05181); test: Metabolism by recombinant human CYP2E1 Supersomes; format: in vitro ADME
# Chain of human CYP2E1 (P05181 whole entry): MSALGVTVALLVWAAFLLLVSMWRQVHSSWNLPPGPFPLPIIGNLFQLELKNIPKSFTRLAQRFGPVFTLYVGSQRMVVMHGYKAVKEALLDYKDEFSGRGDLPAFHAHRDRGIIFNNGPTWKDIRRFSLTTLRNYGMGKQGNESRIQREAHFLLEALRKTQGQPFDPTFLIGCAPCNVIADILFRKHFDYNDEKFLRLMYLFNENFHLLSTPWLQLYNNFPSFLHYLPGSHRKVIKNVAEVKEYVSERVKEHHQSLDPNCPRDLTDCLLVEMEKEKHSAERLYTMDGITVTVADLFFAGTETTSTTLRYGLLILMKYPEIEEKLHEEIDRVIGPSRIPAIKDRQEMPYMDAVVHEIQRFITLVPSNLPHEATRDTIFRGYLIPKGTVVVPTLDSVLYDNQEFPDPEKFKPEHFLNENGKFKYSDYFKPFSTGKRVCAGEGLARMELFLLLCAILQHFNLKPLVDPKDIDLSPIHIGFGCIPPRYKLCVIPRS
# DAT = conditions: read-out: DAT Ki; mean ± SEM; cited from earlier work
# muscarinic M1 receptors = conditions: read-out: M1 Ki; mean ± SEM; cited from earlier work
# [3] = test system: pooled human liver microsomes; test: Metabolism in pooled human liver microsomes; format: in vitro ADME
# [4] = test system: pooled male Sprague–Dawley rat liver microsomes; test: Metabolism in pooled male rat liver microsomes; format: in vitro ADME
# DA uptake = conditions: read-out: DA Uptake IC50; mean ± SEM; cited from earlier work
# [5] = population PK estimate (% CV), i.v. 5 and 10 mg/kg combined, n = 54 rats
# [6] = 0.1 mM, absence of verapamil, mean ± SD (n = 3)
# [7] = MDCK-MDR1, 0.1 mM, absence of verapamil, mean ± SD (n = 3)
smiles,measurement,setting,value
"CC(C)[C@@H](N)CN1C2CCC1CC(OC(c1ccc(F)cc1)c1ccc(F)cc1)C2 (stereo partly drawn) [GA2-50, N-((R)-2″-amino-3″-methyl-n-butyl)-3α-[(bis-4′-fluorophenyl)methoxy]tropane]",Ki,NET,2130 ± 160 nM
same,brain-to-plasma partition coefficient (Ri),"[1]; 5 mg/kg i.v., AUC0–1440 min brain/plasma",10.1
same,AUC0–1440 min (plasma),[1]; 5 mg/kg i.v.,141.8 µg·min/mL
same,maximal total brain concentration,[1]; 10 mg/kg i.v.,approximately 5 μg/g
same,brain-to-plasma partition coefficient (Ri),"[1]; 10 mg/kg i.v., AUC0–1440 min brain/plasma",9.6
same,AUC0–1440 min (plasma),[1]; 10 mg/kg i.v.,258.0 µg·min/mL
same,Vss,"[1]; Table 4, secondary parameter from NONMEM empirical Bayes estimates, i.v., rats",622 mL/min/kg
same,signs of toxicity,[1]; i.v. 5 or 10 mg/kg,did not show any signs of toxicity
same,brain-to-plasma partition coefficient (Ri),"[1]; overall, dose not specified",~ 10
same,CL,[1]; [5],1.34 (9.3) L/h/kg
same,Q,[1]; [5],7.8 (19.9) L/h/kg
same,Vc,[1]; [5],8.09 (13.6) L/kg
same,Vp,[1]; [5],27.9 (10.5) L/kg
same,t1/2 (elimination half-life),"[1]; secondary parameter from NONMEM empirical Bayes estimates, i.v., rats",19.2 h
same,Intrinsic Clearance,"rat CYP1A2; Rat CYP 1A2 50 pmol/mL, 4 μM",0.06 ± 0.01 (d) microliters per minute per picomole of P450
same,Substrate disappearance after 60 min incubation vs control,"rat CYP1A2; rat CYP1A2, 10 μM, 50 pmol/mL P450, p < 0.05",statistically significant disappearance
same,Permeability relative to JHW 025,Caco-2 monolayers,> 4 fold
same,Efflux Ratio,"Caco-2 monolayers; 0.1 mM, Papp(B-A)/Papp(A-B)",8.3
same,Papp A-B,Caco-2 monolayers; [6],1.37 ± 0.08 × 10^−6 cm/s
same,Papp B-A,Caco-2 monolayers; [6],11.36 ± 1.41 × 10^−6 cm/s
same,Enhancement ratio of A-B transport by verapamil,Caco-2 monolayers; verapamil 200 μM,3.4
same,maximal DA elevation relative to basal,[2]; 5 mg/kg i.v.,1.6 fold
same,time of maximal DA increase postdose,[2]; 5 mg/kg i.v.,20 min
same,maximal increase of DA,[2]; 5 mg/kg i.v.,159 % of the basal values
same,time DA levels remained significantly elevated above basal,[2]; 5 mg/kg i.v.,up to 1 h
same,maximal DA elevation relative to basal,[2]; 10 mg/kg i.v.,2.7 fold
same,time of maximal DA increase postdose,[2]; 10 mg/kg i.v.,30 min
same,maximal increase of DA,[2]; 10 mg/kg i.v.,274 % of the basal values
same,time DA levels remained significantly elevated above basal,"[2]; 10 mg/kg i.v., whole 6 h experiment",≥ 6 h
same,effect on cocaine-induced DA elevation,"[2]; GA2-50 + cocaine, 5 mg/kg of each i.v., simultaneous administration",did not have significant effect on the DA elevation induced by cocaine
same,Intrinsic Clearance,"human CYP2C19; Human CYP 2C19 50 pmol/mL, 4 μM",0.10 ± 0.01 (c) microliters per minute per picomole of P450
same,Substrate disappearance after 60 min incubation vs control,"human CYP2C19; human CYP2C19, 10 μM, 50 pmol/mL P450, p < 0.05",statistically significant disappearance
same,Intrinsic Clearance,"human CYP2D6; Human CYP 2D6 50 pmol/mL, 4 μM",0.15 ± 0.02 (b) microliters per minute per picomole of P450
same,Substrate disappearance after 60 min incubation vs control,"human CYP2D6; human CYP2D6, 10 μM, 50 pmol/mL P450, p < 0.05",statistically significant disappearance
same,Intrinsic Clearance,"rat CYP3A1; Rat CYP 3A1 50 pmol/mL, 4 μM","0.09 ± 0.02 (c,d) microliters per minute per picomole of P450"
same,Substrate disappearance after 60 min incubation vs control,"rat CYP3A1; rat CYP3A1, 10 μM, 50 pmol/mL P450, p < 0.05",statistically significant disappearance
same,Permeability relative to JHW 025,MDCK-MDR1 monolayers; MDCK-MDR1,around 6.8 fold
same,Efflux Ratio,"MDCK-MDR1 monolayers; MDCK-MDR1, 0.1 mM, Papp(B-A)/Papp(A-B)",3.4
same,Papp A-B,MDCK-MDR1 monolayers; [7],34.01 ± 2.78 × 10^−6 cm/s
same,Papp B-A,MDCK-MDR1 monolayers; [7],116.97 ± 5.23 × 10^−6 cm/s
same,Enhancement ratio of A-B transport by verapamil,"MDCK-MDR1 monolayers; MDCK-MDR1, verapamil 200 μM",2.3
same,P-gp substrate status,"MDCK-MDR1 monolayers; polarized transport across MDCK-MDR1 and Caco-2, verapamil-sensitive",substrate for the efflux transporter P-gp
same,Ki,histamine H1 receptors,218 ± 15.5 nM
same,Ki,SERT,3870 ± 135 nM
same,Intrinsic Clearance,"human CYP2E1; Human CYP 2E1 50 pmol/mL, 4 μM","0.09 ± 0.02 (c,d) microliters per minute per picomole of P450"
same,Substrate disappearance after 60 min incubation vs control,"human CYP2E1; human CYP2E1, 10 μM, 50 pmol/mL P450, p < 0.05",statistically significant disappearance
same,Ki,DAT,56.4 ± 9.6 nM
same,Ki,muscarinic M1 receptors,4020 ± 592 nM
same,Intrinsic Clearance,"[3]; Pooled HLM 0.8 mg/mL, 4 μM, mean ± SD n = 3",3.17 ± 1.18 microliters per minute per milligram of protein
same,"Intrinsic clearance, fold lower than 4′,4″-diCl BZT","[3]; pooled human liver microsomes, comparator values ref 26",4.0 fold
same,Intrinsic Clearance,"[4]; Pooled male RLM 0.8 mg/mL, 4 μM, mean ± SD n = 3",5.96 ± 0.56 microliters per minute per milligram of protein
same,Intrinsic clearance in pooled male RLM relative to HLM,[4]; higher in rat than in human liver microsomes,1.9 fold
same,"Intrinsic clearance, fold lower than 4′,4″-diCl BZT","[4]; pooled male rat liver microsomes, comparator values ref 26",3.6 fold
same,IC50,DA uptake,20.7 ± 2.85 nM
